Laboratory results as given in ChEMBL document CHEMBL5321232, “Synthesis and biological evaluation of dual MDM2/XIAP inhibitors based on the tetrahydroquinoline scaffold” (Eur J Med Chem, 2023).
Calls of active or inactive are those of the source. No cut-off for these calls is given here.

How the values were obtained:
[1] = Antiproliferative activity against human EU-1 cells assessed as inhibition of cell growth incubated for 44 hrs by WST assay; format: functional, cell-based; details: EU-1, 44 h
How it was run: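 Pediatric ALL-derived EU-1 cells grown in RPMI 1640 with 10% FBS, 2 mmol/L L-glutamine and penicillin/streptomycin at 37 °C, 5% CO2. Compounds given at graded concentrations for 44 h. WST (25 μg/well) then added for a further 4 h. OD read at 450 nm against a 620 nm reference, with cell-free wells for background.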

MDA-MB-231 = assay: Antiproliferative activity against human MDA-MB-231 cells assessed as inhibition of cell growth incubated for 72 hrs by MTS assay; format: functional, cell-based; details: MDA-MB-231, 72 h
How it was run: (§1)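 Cells seeded at 3,000–8,000 per well according to growth rate and incubated overnight. They were then exposed to compounds over 3 nM–100 μM for 72 h, four replicates per concentration. MTS added, 1.5 h in the dark at 37 °C, absorbance read at 490 nm. IC50 normalized to untreated cells and fitted by nonlinear regression.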

CWR22R [2] = assay: Antiproliferative activity against human 22Rv1 cells assessed as inhibition of cell growth incubated for 72 hrs by MTS assay; format: functional, cell-based; details: 22Rv1, 72 h; how it was run: as §1
A-375 [3] = assay: Inhibition of colony formation in human A-375 cells assessed as reduction in number of clonogenic cells at 1 to 10 uM incubated for 10 days and subsequent media replacement with compound for every 3 days by crystal violet staining based microscopic analysis; format: functional, cell-based; details: dose 1-10 µM, time 10.0 day
How it was run: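 A375 cells in log phase were seeded at 250 per well and incubated 48 h. They were then treated with 1, 5 or 10 μM for 10 days, with medium ± compound changed every 3 days. Colonies were methanol-fixed, stained with 0.5% crystal violet and counted by microscopy. Colony area expressed versus vehicle (100%) as mean ± SEM of three biological replicates.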

CWR22R [4] = assay: Inhibition of colony formation in human 22Rv1 cells assessed as reduction in number of clonogenic cells incubated for 14 days and subsequent media replacement with compound for every 3 days by crystal violet staining based microscopic analysis; format: functional, cell-based; details: dose 1-10 µM, time 14.0 day
How it was run: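 22Rv1 cells in log phase were seeded at 2,000 per well and incubated 72 h. They were then treated with 1, 5 or 10 μM for 14 days, with medium ± compound renewed every 3 days. Colonies were fixed in cold methanol, stained with 0.5% crystal violet and counted microscopically. Run in triplicate; area expressed relative to vehicle (100%) as mean ± SEM of three biological replicates.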

EU-1 [5] = assay: Downregulation of MDM2 expression in human EU-1 cells upto 1 uM by Western blot analysis; format: functional, cell-based; details: time 8.0 hrs, TDE = time-dependent effect
How it was run: (§2)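 EU-1 cells were treated at the doses and times indicated; for caspase-3, caspase-9 and PARP, 1 μM over a time course. Cells were lysed for 30 min in NaCl/Tris pH 8.0/EDTA/NP-40 buffer with protease inhibitors. Equal protein was run on SDS-PAGE and transferred to nitrocellulose. Membranes were blocked in milk, incubated with primary antibodies for 3 h at room temperature and HRP secondary for 1 h, then developed by ECL.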

EU-1 [6] = assay: Downregulation of MDM2 expression in human EU-1 cells incubated for 8 hrs by Western blot analysis; format: functional, cell-based; details: dose <= 1.0 µM; how it was run: as §2
[7] = target: E3 ubiquitin-protein ligase Mdm2 (Homo sapiens) (UniProt Q00987); assay: Inhibition of MDM2 in human EU-1 cells assessed as increase in p53 expression upto 1 uM incubated at 8 hrs by Western blot analysis; format: cell-based; how it was run: as §2
E3 ubiquitin-protein ligase Mdm2 (Homo sapiens), sequence (Q00987 whole entry, looked up): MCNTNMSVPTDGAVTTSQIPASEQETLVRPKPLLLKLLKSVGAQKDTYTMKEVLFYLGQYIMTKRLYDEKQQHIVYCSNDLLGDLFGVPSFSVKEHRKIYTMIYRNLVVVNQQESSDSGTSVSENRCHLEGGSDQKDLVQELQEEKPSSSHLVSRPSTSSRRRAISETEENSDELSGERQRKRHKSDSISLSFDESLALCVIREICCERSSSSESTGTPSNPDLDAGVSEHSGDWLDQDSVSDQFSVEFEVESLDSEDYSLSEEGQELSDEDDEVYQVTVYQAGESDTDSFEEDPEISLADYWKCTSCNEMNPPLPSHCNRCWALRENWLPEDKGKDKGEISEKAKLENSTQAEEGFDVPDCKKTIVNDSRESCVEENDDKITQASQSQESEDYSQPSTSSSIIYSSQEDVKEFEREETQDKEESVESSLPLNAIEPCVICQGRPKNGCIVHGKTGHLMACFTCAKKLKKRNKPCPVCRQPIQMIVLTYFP

[8] = target: E3 ubiquitin-protein ligase Mdm2 (Homo sapiens) (UniProt Q00987); assay: Inhibition of MDM2 in human EU-1 cells assessed as increase in p21 expression upto 1 uM incubated at 8 hrs by Western blot analysis; format: cell-based; how it was run: as §2
[9] = target: E3 ubiquitin-protein ligase Mdm2 (Homo sapiens) (UniProt Q00987); assay: Inhibition of MDM2 in human EU-1 cells assessed as increase in PUMA expression upto 1 uM incubated at 8 hrs by Western blot analysis; format: cell-based; how it was run: as §2
[10] = target: E3 ubiquitin-protein ligase XIAP (Homo sapiens) (UniProt P98170); assay: Inhibition of XIAP in human EU-1 cells assessed as increase in caspase3 at 1 uM incubated upto 24 hrs by Western blot analysis; format: cell-based; how it was run: as §2
E3 ubiquitin-protein ligase XIAP (Homo sapiens), sequence (P98170 whole entry): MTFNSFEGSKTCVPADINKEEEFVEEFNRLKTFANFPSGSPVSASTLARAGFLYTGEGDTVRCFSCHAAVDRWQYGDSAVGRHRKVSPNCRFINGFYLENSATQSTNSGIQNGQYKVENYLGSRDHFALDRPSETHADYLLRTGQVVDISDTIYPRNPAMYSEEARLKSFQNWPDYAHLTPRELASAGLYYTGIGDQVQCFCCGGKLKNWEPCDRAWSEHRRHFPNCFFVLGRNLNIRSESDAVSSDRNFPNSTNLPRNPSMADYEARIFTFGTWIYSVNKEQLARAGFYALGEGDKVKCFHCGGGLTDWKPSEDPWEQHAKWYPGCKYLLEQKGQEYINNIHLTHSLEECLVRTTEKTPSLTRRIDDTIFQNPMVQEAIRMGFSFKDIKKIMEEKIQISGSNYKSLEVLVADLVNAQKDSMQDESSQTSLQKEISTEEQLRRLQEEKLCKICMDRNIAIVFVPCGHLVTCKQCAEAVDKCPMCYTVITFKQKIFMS

[11] = target: E3 ubiquitin-protein ligase XIAP (Homo sapiens) (UniProt P98170); assay: Inhibition of XIAP in human EU-1 cells assessed as increase in caspase-9 at 1 uM incubated upto 24 hrs by Western blot analysis; format: cell-based; how it was run: as §2
[12] = target: E3 ubiquitin-protein ligase XIAP (Homo sapiens) (UniProt P98170); assay: Inhibition of XIAP in human EU-1 cells assessed as increase in PARP at 1 uM incubated upto 24 hrs by Western blot analysis; format: cell-based; how it was run: as §2
[13] = target: E3 ubiquitin-protein ligase Mdm2 (Homo sapiens) (UniProt Q00987); assay: Inhibition of MDM2 in human 22Rv1 cells assessed as increase in p53 expression upto 10 uM incubated at 24 hrs by Western blot analysis; format: cell-based
How it was run: (§3)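 22Rv1 or A375 cells grown to 80% confluence were exposed for 24 h to 1, 5 or 10 μM compound in DMEM. AMG-232 control ran at 100 nM–1 μM. Cells were lysed in RIPA with protease/phosphatase inhibitors, and 30 μg protein was run on SDS-PAGE/PVDF. Membranes were blocked in 5% milk and probed overnight at 4 °C for p53, c-PARP, MDM2 and GAPDH. Bands detected by HRP/ECL.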

[14] = target: E3 ubiquitin-protein ligase Mdm2 (Homo sapiens) (UniProt Q00987); assay: Inhibition of MDM2 in human A-375 cells assessed as increase in p53 expression upto 10 uM incubated at 24 hrs by Western blot analysis; format: cell-based
How it was run: as §3, with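 “DMEM.” for “DMEM. AMG-232 control ran at 100 nM–1 μM.”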

[15] = target: E3 ubiquitin-protein ligase Mdm2 (Homo sapiens) (UniProt Q00987); assay: Inhibition of MDM2 in human 22Rv1 cells assessed as increase in PARP expression upto 10 uM incubated at 24 hrs by Western blot analysis; format: cell-based; how it was run: as §3
[16] = target: E3 ubiquitin-protein ligase Mdm2 (Homo sapiens) (UniProt Q00987); assay: Inhibition of MDM2 in human A-375 cells assessed as increase in PARP expression upto 10 uM incubated at 24 hrs by Western blot analysis; format: cell-based; how it was run: as §3
CWR22R [17] = assay: Antitumor activity against human 22Rv1 cells xenografted in NOD SCID mouse assessed as inhibition of tumor growth at 60 mg/kg, ip administered for 10 days and measured every 3 days; format: functional, organism-based; details: time 10.0 day
How it was run: (§4)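 Male humanized NSG mice, 8–9 weeks old, were injected s.c. in the right dorsal flank with 2 million 22Rv1 cells in medium/Matrigel 1:1. After ~14 days (mean tumor ~100 mm3), mice were randomized, n=5/group. Dosing was 60 mg/kg i.p. daily for 10 days in 5% DMSO/65% PEG400/30% saline, or vehicle alone. Caliper volume (a×b2×0.5) and body weight were recorded every 3 days.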

CWR22R [18] = assay: Antitumor activity against human 22Rv1 cells xenografted in NOD SCID mouse at 60 mg/kg, ip administered for 10 days and measured every 3 days; format: functional, organism-based; details: time 10.0 day; how it was run: as §4
[19] = Toxicity in NOD SCID mouse assessed as body weight loss at 60 mg/kg, ip administered for 10 days and measured every 3 days; format: organism-based; details: in vivo, 240 h, time 10 day; how it was run: as §4
CWR22R [20] = assay: Antitumor activity against human 22Rv1 cells xenografted in NOD SCID mouse assessed as decrease in MDM2 expression at 60 mg/kg, ip administered for 10 days by immunostaining analysis; format: functional, organism-based; details: time 10.0 day
How it was run: (§5)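 Tumors came from 22Rv1 xenografts in male NSG mice dosed i.p. daily for 10 days. Cryosections (10 μm) were fixed in 4% PFA and permeabilized with 0.25% Triton X-100, then blocked with 10% goat serum. Primary antibodies (1:200) against MDM2, cleaved caspase-3, cleaved PARP or CD31 were applied overnight at 4 °C, followed by fluorescent secondaries (1:1,000, 2 h) and a DAPI counterstain. Fluorescence intensity quantified as mean ± SEM.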

CWR22R [21] = assay: Antitumor activity against human 22Rv1 cells xenografted in NOD SCID mouse assessed as increase in cleaved caspase3 expression at 60 mg/kg, ip administered for 10 days by immunostaining analysis; format: functional, organism-based; details: time 10.0 day; how it was run: as §5
CWR22R [22] = assay: Antitumor activity against human 22Rv1 cells xenografted in NOD SCID mouse assessed as increase in cleaved PARP expression at 60 mg/kg, ip administered for 10 days by immunostaining analysis; format: functional, organism-based; details: time 10.0 day; how it was run: as §5
CWR22R [23] = assay: Antitumor activity against human 22Rv1 cells xenografted in NOD SCID mouse assessed as disruption of tumor vasculature at 60 mg/kg, ip administered for 10 days by immunostaining analysis; format: functional, organism-based; details: time 10.0 day; how it was run: as §5
A-375 [24] = assay: Antiproliferative activity against human A-375 cells assessed as inhibition of cell growth incubated for 72 hrs by MTS assay; details: A-375, 72 h

IC50 (MDA-MB-231): 1500 nM
inhibition [7]: Active
inhibition [8]: Active
inhibition [9]: Active
inhibition [10]: Active
inhibition [11]: Active
inhibition [12]: Active
inhibition [13]: Active
inhibition [14]: Active
inhibition [15]: Active
inhibition [16]: Active
IC50 (A-375 [24]): 1000 nM
SMILES: CC(=O)c1cccc(NS(=O)(=O)c2ccc3c(c2)C2OCCC2C(c2ccc(C(=O)C(C)C)cc2)N3)c1 (stereo not given)
IC50 [1]: 200 nM
IC50 (CWR22R [2]): 5300 nM
inhibition (A-375 [3]): Active
inhibition (CWR22R [4]): Dose-Dependent Effect
Activity (EU-1 [5]): Tde
Activity (EU-1 [6]): Dose-Dependent Effect
Activity (CWR22R [17]): Active
Activity (CWR22R [18]): Active
Activity [19]: Non-Toxic
Activity (CWR22R [20]): Active
Activity (CWR22R [21]): Active
Activity (CWR22R [22]): Active
Activity (CWR22R [23]): Active
